The results in this text go back to ChEMBL document CHEMBL4680134, “Structural optimization of natural product nordihydroguaretic acid to discover novel analogues as AcrB inhibitors” (Eur J Med Chem, 2020).

Activity calls are given as the source filed them. The calls are words filed in the database; no cut-off is given here.

Assay [1] concerns the target T1, Multidrug efflux pump subunit AcrB (Escherichia coli (strain K12)) (UniProt P31224).
T1 sequence (whole entry): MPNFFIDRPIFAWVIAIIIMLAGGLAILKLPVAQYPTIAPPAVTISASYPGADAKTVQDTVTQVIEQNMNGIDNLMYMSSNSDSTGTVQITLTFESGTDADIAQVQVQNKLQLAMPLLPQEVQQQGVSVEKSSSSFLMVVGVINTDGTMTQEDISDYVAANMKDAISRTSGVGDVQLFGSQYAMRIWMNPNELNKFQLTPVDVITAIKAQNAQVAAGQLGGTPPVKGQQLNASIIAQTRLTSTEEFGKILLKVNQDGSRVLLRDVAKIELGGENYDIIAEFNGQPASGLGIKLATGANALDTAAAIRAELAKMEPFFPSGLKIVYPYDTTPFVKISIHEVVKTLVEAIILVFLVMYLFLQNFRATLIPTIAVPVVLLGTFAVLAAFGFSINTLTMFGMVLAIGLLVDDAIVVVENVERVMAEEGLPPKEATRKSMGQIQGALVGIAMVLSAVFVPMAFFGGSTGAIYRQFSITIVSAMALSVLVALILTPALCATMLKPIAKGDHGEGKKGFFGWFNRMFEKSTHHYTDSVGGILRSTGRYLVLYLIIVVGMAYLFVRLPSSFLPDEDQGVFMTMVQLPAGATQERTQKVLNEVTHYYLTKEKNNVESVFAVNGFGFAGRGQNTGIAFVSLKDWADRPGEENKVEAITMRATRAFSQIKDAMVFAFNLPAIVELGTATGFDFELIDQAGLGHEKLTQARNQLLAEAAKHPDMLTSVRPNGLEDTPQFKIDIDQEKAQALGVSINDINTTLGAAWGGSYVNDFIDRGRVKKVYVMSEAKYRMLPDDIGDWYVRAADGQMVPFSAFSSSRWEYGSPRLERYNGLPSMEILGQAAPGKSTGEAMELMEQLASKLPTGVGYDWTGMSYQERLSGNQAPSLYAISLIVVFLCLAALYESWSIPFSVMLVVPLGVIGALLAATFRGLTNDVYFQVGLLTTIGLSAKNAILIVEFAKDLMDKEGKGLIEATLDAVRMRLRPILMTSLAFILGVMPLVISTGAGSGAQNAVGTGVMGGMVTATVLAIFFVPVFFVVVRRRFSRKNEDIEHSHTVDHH
The assay is described as follows: Inhibition of AcrB in Escherichia coli BW25113 assessed as potentiation of erythromycin induced antibacterial activity by measuring erythromycin MIC at 8 ug/ml measured after 18 hrs by checkerboard titration method (reference value: 64 ug/ml). The note with it: dose 8.0 µg/ml.

Assay [2] concerns the target T1, Multidrug efflux pump subunit AcrB (Escherichia coli (strain K12)). Kind of assay: Inhibition of AcrB in Escherichia coli BW25113 assessed as potentiation of erythromycin induced antibacterial activity by measuring erythromycin MIC at 16 ug/ml measured after 18 hrs by checkerboard titration method (reference value: 64 ug/ml). The note with it: dose 16.0 µg/ml.
Assay [3] has the same target. The assay is described as follows: Inhibition of AcrB in Escherichia coli BW25113 assessed as potentiation of erythromycin induced antibacterial activity by measuring erythromycin MIC at 64 ug/ml measured after 18 hrs by checkerboard titration method (reference value: 64 ug/ml). The note with it: dose 64.0 µg/ml.
Assay [4] shares this target. Kind of assay: Inhibition of AcrB in Escherichia coli BW25113 assessed as potentiation of erythromycin induced antibacterial activity by measuring erythromycin MIC at 128 ug/ml measured after 18 hrs by checkerboard titration method (reference value: 64 ug/ml). As to conditions: dose 128.0 µg/ml.
For assay [5] the target is unchanged. The assay is described as follows: Inhibition of AcrB in Escherichia coli BW25113 assessed as potentiation of tetraphenylphosphonium induced antibacterial activity by measuring tetraphenylphosphonium MIC at 128 ug/ml measured after 18 hrs by checkerboard titration method (reference value: 1024 ug/ml). The note with it: dose 128.0 µg/ml.
Assay [6] has the same target. The assay is described as follows: Inhibition of AcrB in Escherichia coli BW25113 assessed as potentiation of levofloxacin induced antibacterial activity by measuring levofloxacin MIC at 8 ug/ml measured after 18 hrs by checkerboard titration method (reference value: 0.06 ug/ml). As to conditions: dose 8.0 µg/ml.
Assay [7] shares this target. The assay is described as follows: Inhibition of AcrB in Escherichia coli BW25113 assessed as potentiation of levofloxacin induced antibacterial activity by measuring levofloxacin MIC at 32 ug/ml measured after 18 hrs by checkerboard titration method (reference value: 0.06 ug/ml). As to conditions: dose 32.0 µg/ml.
Assay [8] has the same target. The assay is described as follows: Inhibition of AcrB in Escherichia coli BW25113 assessed as potentiation of levofloxacin induced antibacterial activity by measuring levofloxacin MIC at 64 ug/ml measured after 18 hrs by checkerboard titration method (reference value: 0.06 ug/ml). As to conditions: dose 64.0 µg/ml.
The target is the same in assay [9]. The assay is described as follows: Inhibition of AcrB in Escherichia coli BW25113 assessed as potentiation of rifampicin induced antibacterial activity by measuring rifampicin MIC at 8 ug/ml measured after 18 hrs by checkerboard titration method (reference value: 16 ug/ml). As to conditions: dose 8.0 µg/ml.
The target is the same in assay [10]. The assay is described as follows: Inhibition of AcrB in Escherichia coli BW25113 assessed as potentiation of rifampicin induced antibacterial activity by measuring rifampicin MIC at 64 ug/ml measured after 18 hrs by checkerboard titration method (reference value: 16 ug/ml). The note with it: dose 64.0 µg/ml.
Assay [11] shares this target. Kind of assay: Inhibition of AcrB in Escherichia coli BW25113 assessed as reduction in glucose-induced nile red efflux at 500 uM preincubated for 15 mins followed by nile red addition and incubated for 3 hrs in shaker in presence of CCCP by fluorimetric analysis. The note with it: time 195.0 min. In short, it runs like this: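 Wild-type E. coli cells with active AcrB were preloaded with Nile Red, with or without compound, before fluorescence recording began. At 100 sec, 0.2% glucose was added to re-energize the cells and trigger efflux, which was followed by fluorometry. An acrB-deleted isogenic strain served as the maximum-accumulation (no-efflux) reference. Triplicate experiments used different cell batches.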

Assay [12] shares this target. The assay is described as follows: Inhibition of AcrB in Escherichia coli BW25113 assessed as potentiation of erythromycin induced antibacterial activity by measuring erythromycin MIC at 256 ug/ml measured after 18 hrs by checkerboard titration method (reference value: 64 ug/ml). As to conditions: dose 256.0 µg/ml.
For assay [13] the target is unchanged. Kind of assay: Inhibition of AcrB in Escherichia coli BW25113 assessed as potentiation of tetraphenylphosphonium induced antibacterial activity by measuring tetraphenylphosphonium MIC at 256 ug/ml measured after 18 hrs by checkerboard titration method (reference value: 1024 ug/ml). As to conditions: dose 256.0 µg/ml.
Assay [14] shares this target. The assay is described as follows: Inhibition of AcrB in Escherichia coli BW25113 assessed as potentiation of levofloxacin induced antibacterial activity by measuring levofloxacin MIC at 256 ug/ml measured after 18 hrs by checkerboard titration method (reference value: 0.06 ug/ml). The note with it: dose 256.0 µg/ml.
For assay [15] the target is unchanged. The assay is described as follows: Inhibition of AcrB in Escherichia coli BW25113 assessed as potentiation of rifampicin induced antibacterial activity by measuring rifampicin MIC at 256 ug/ml measured after 18 hrs by checkerboard titration method (reference value: 16 ug/ml). The note with it: dose 256.0 µg/ml.

`Nc1ccccc1C(=O)NCCc1ccc(O)c(O)c1`: the MIC in assay [1] was determined as 64 µg/mL; in assay [2] it was 64 µg/mL; in assay [3] it was 64 µg/mL; in assay [4], 32 µg/mL; in [5] it was 512 µg/mL; in assay [6], 0.06 µg/mL. The MIC was found to be 0.06 µg/mL in assay [7], 0.06 µg/mL in assay [8], 16 µg/mL in [9] and 16 µg/mL in assay [10]. Also, the inhibition entry in assay [11] was “Active”.

On to `Oc1ccc(CCCc2ccc(O)c(O)c2)cc1O`, for which the MIC turned out to be 64 µg/mL in [2]; 32 µg/mL in [3]; 32 µg/mL in assay [4]; 32 µg/mL in assay [12]; 512 µg/mL in [5]; 512 µg/mL in [13]. Further, the MIC was determined as 0.06 µg/mL in assay [7]; 0.06 µg/mL in assay [8]; 0.06 µg/mL in [14]; 16 µg/mL in assay [10]; 16 µg/mL in assay [15]. The inhibition result in assay [11] is “Active”.

As for `Nc1ccc(C(=O)NCCc2ccc(O)c(O)c2)cc1`, the MIC in assay [1] is 64 µg/mL; in assay [2], 64 µg/mL; in [3], 32 µg/mL; in [4], 16 µg/mL; in [5] it was 512 µg/mL; in assay [6], 0.06 µg/mL. The MIC in assay [7] worked out at 0.06 µg/mL; in assay [8], 0.06 µg/mL; in [9], 16 µg/mL; in [10], 16 µg/mL. In [11], the inhibition entry is “Active”.

Regarding `O=C(NCCc1ccc(O)c(O)c1)c1cc(O)c(O)c(O)c1`, the MIC was determined as 32 µg/mL in assay [1]; 32 µg/mL in assay [2]; 16 µg/mL in assay [3]; 16 µg/mL in [4]; 256 µg/mL in assay [5]; 0.06 µg/mL in [6]. The MIC in [7] came to 0.03 µg/mL; in assay [8], 0.03 µg/mL; in [9], 16 µg/mL; in [10], 16 µg/mL. In addition, the inhibition entry in assay [11] was “Active”.

Take `Oc1ccc(CCCCc2cc(O)c(O)c(O)c2)cc1O`: the MIC in assay [2] turned out to be 64 µg/mL; in [3], 32 µg/mL; in assay [4], 32 µg/mL; in assay [12], 32 µg/mL; in assay [5] it was 256 µg/mL; in assay [13] it was 256 µg/mL. Also, the MIC in assay [7] was 0.06 µg/mL; in assay [8] it was 0.06 µg/mL; in assay [14], 0.06 µg/mL; in assay [10], 16 µg/mL; in [15] it was 16 µg/mL. In assay [11], the inhibition entry was “Active”.

As to `Oc1ccc(CCCCc2ccccc2O)cc1O`, the MIC stood at 64 µg/mL in assay [2]; 64 µg/mL in assay [3]; 64 µg/mL in [4]; 32 µg/mL in assay [12]; 512 µg/mL in [5]; 512 µg/mL in [13]. For the same compound, the MIC in assay [7] stood at 0.06 µg/mL; in assay [8], 0.06 µg/mL; in [14], 0.06 µg/mL; in [10], 16 µg/mL; in [15], 16 µg/mL. The inhibition entry in [11] was “Active”.
